Test results as given in ChEMBL document CHEMBL6153131, “Rational Design and Optimization of a Potent IDO1 Proteolysis Targeting Chimera (PROTAC)” (J Med Chem, 2025).
Activity calls are given as the source filed them. The rule behind the calls is not given here.

Assays:
[1] = biological target: T1, Protein cereblon/Indoleamine 2,3-dioxygenase 1 (Homo sapiens, UniProt P14902+Q96SW2); assay: PROTAC activity at CRBN/IDO1 in human MDA-MB-231 cells assessed as induction of IDO1 degradation pretreated with IFN-gamma for 24 hrs followed by compound addition and measured after 24 hrs by Western blotting analysis; assay type: cell-based; details: dose 50-100 nM
Summary of the method: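 Cells had IDO1 induced with IFNγ, then were treated at the indicated concentrations for 24 h. Lines: PDX-6 and PDX-38 adult GBM PDX cells, U87 overexpressing GFP-fused IDO1, PC-3, KNS42, MDA-MB-231, SW-1990 and SKOV-3. Lysates probed for IDO1 and GAPDH by Western blot; representative of 3 separate replicates.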
Target sequence in this assay (P14902 whole entry, looked up, the tested form may be a part): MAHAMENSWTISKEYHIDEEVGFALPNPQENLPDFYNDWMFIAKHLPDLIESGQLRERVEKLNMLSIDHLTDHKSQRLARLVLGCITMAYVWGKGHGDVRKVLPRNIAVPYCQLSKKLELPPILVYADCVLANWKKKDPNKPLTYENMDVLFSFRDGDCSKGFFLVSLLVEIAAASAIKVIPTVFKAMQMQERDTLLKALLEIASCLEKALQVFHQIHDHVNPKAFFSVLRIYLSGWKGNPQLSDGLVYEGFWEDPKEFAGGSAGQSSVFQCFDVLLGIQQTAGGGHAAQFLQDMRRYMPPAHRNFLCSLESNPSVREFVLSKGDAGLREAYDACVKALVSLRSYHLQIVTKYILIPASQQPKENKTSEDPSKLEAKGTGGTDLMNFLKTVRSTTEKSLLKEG
Target sequence in this assay (Q96SW2 whole entry, looked up, the tested form may be a part): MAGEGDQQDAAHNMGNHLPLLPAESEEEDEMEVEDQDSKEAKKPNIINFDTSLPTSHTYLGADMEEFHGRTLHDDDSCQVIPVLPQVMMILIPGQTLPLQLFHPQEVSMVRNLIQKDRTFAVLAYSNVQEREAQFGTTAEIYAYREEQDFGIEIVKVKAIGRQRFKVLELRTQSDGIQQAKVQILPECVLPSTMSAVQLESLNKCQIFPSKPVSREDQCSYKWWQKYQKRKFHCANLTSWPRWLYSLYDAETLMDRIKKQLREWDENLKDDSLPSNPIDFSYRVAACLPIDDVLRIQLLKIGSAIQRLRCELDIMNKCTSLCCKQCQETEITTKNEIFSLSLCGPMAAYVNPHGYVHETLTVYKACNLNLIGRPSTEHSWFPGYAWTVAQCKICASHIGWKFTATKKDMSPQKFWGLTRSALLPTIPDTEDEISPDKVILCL

[2] = biological target: T1, Protein cereblon/Indoleamine 2,3-dioxygenase 1; assay: PROTAC activity at CRBN/IDO1 in human U87 cells assessed as induction of IDO1 degradation by measuring remaining activity at 0.001 uM pretreated with IFN-gamma for 24 hrs followed by compound addition and measured after 24 hrs by Western blotting analysis (reference value: 100%); assay type: cell-based
Summary of the method: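 U87 cells given an extended dose range of PROTAC for 24 h, then Western blot for IDO1. IFNγ-induced IDO1 levels normalised to untreated samples. n = 3 independent experiments; mean ± SEM.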
Target sequence in this assay (P14902 whole entry, looked up, the tested form may be a part): as the sequence (P14902 whole entry, looked up, the tested form may be a part) above
Target sequence in this assay (Q96SW2 whole entry, looked up, the tested form may be a part): as the sequence (Q96SW2 whole entry, looked up, the tested form may be a part) above

[3] = biological target: T1, Protein cereblon/Indoleamine 2,3-dioxygenase 1; assay: PROTAC activity at CRBN/IDO1 in human U87 cells assessed as induction of IDO1 degradation at 100 nM at 1 uM pretreated with IFN-gamma for 24 hrs followed by compound addition and measured after 24 hrs in presence of pomalidomide by Western blotting analysis; assay type: cell-based
Target sequence in this assay (P14902 whole entry, looked up, the tested form may be a part): as the sequence (P14902 whole entry, looked up, the tested form may be a part) above
Target sequence in this assay (Q96SW2 whole entry, looked up, the tested form may be a part): as the sequence (Q96SW2 whole entry, looked up, the tested form may be a part) above

[4] = biological target: T1, Protein cereblon/Indoleamine 2,3-dioxygenase 1; assay: PROTAC activity at CRBN/IDO1 in human GBM43 cell assessed as induction of IDO1 degradation pretreated with IFN-gamma for 24 hrs followed by compound addition and measured after 24 hrs by Western blot analysis; assay type: cell-based
Summary of the method: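 GBM43 cells treated for 24 h across an extended dose range. IDO1 Western blot, IFN-γ-induced IDO1 normalized to untreated; DC50 from n = 3 independent experiments.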
Target sequence in this assay (P14902 whole entry, the tested form may be a part): as the sequence (P14902 whole entry, looked up, the tested form may be a part) above
Target sequence in this assay (Q96SW2 whole entry, the tested form may be a part): as the sequence (Q96SW2 whole entry, looked up, the tested form may be a part) above

[5] = Half life in female C57BL/6J mouse plasma at 50 mg/kg, ip by LC-MS/MS analysis; assay type: ADME, organism-based
[6] = AUC (0 to infinity) in female C57BL/6J mouse brain at 50 mg/kg, ip by LC-MS/MS analysis; assay type: ADME, organism-based
[7] = system: U-87MG ATCC; assay: Inhibition of kynurenine production in human U87 cells […] and measured after 24 hrs by Ehrlich's reagent based analysis; assay type: functional, cell-based; details: dose 0.001-10 µM
Summary of the method: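 U87 cells plated, then 24 h later given compound with 50 ng/mL IFN-γ for a total of 24 h. Supernatant kynurenine measured with Ehrlich's reagent; cells without IFN-γ as control; mean ± SEM, Tukey's test.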

[8] = biological target: T1, Protein cereblon/Indoleamine 2,3-dioxygenase 1; assay: PROTAC activity at CRBN/IDO1 in human U87 cells assessed as induction of IDO1 degradation by measuring remaining activity at 0.003 uM incubated for 24 hrs by Western blotting analysis (reference value: 100%); assay type: cell-based
Target sequence in this assay (P14902 whole entry, looked up, the tested form may be a part): as the sequence (P14902 whole entry, looked up, the tested form may be a part) above
Target sequence in this assay (Q96SW2 whole entry, looked up, the tested form may be a part): as the sequence (Q96SW2 whole entry, looked up, the tested form may be a part) above

[9] = biological target: T1, Protein cereblon/Indoleamine 2,3-dioxygenase 1; assay: PROTAC activity at CRBN/IDO1 in human U87 cells assessed as induction of IDO1 degradation at 100 nM pretreated with IFN-gamma for 24 hrs followed by compound addition and measured after 24 hrs in presence of NU223618 by Western blotting analysis; assay type: cell-based
Target sequence in this assay (P14902 whole entry, looked up, the tested form may be a part): as the sequence (P14902 whole entry, looked up, the tested form may be a part) above
Target sequence in this assay (Q96SW2 whole entry, looked up, the tested form may be a part): as the sequence (Q96SW2 whole entry, looked up, the tested form may be a part) above

[10] = biological target: T1, Protein cereblon/Indoleamine 2,3-dioxygenase 1; assay: PROTAC activity at CRBN/IDO1 in human U87 cells assessed as induction of IDO1 degradation at 50 to 100 nM pretreated with IFN-gamma for 24 hrs followed by compound addition and measured upto 72 hrs by Western blotting analysis; assay type: cell-based; details: dose 50-100 nM
Summary of the method: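 U87 cells under single continuous PROTAC treatment (50 and 100 nM), sampled at multiple time points up to 72 h. IDO1 assessed by Western blot.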
Target sequence in this assay (P14902 whole entry, looked up, the tested form may be a part): as the sequence (P14902 whole entry, looked up, the tested form may be a part) above
Target sequence in this assay (Q96SW2 whole entry, looked up, the tested form may be a part): as the sequence (Q96SW2 whole entry, looked up, the tested form may be a part) above

[11] = system: SW1990; assay: Inhibition of kynurenine production in human SW1990 cells pretreated with IFN-gamma for 24 hrs followed by compound addition and measured after 24 hrs by Ehrlich's reagent based analysis; assay type: functional, cell-based; details: dose 50-100 nM

SMILES: C[C@@H](C(=O)Nc1cccc(OC2CCN(C(=O)CN3CCC(N4CCN(c5ccc6c(c5)C(=O)N(C5CCC(=O)NC5=O)C6=O)CC4)CC3)CC2)c1)[C@H]1CC[C@@H](c2ccnc3ccc(F)cc32)CC1 (stereo partly specified)
- Activity [1]: Dose-dependent-effect
- Activity [2]: 83%
- Activity [3]: inactive
- DC50 [4]: 0.0118 µM
- half-life [5]: 5.7 h
- AUC(0-inf) [6]: 1000 nM·h
- inhibition [7]: Dose-dependent-effect
- Activity [8]: 71%
- Activity [9]: inactive
- Activity [10]: Active
- inhibition [11]: Dose-dependent-effect
